This note sets out measurements from ChEMBL document CHEMBL1157014, “Synthesis, characterization and biological evaluation of some thiourea derivatives bearing benzothiazole moiety as potential antimicrobial and anticancer agents” (Eur J Med Chem, 2010).

In one experiment the test system is Enterobacter cloacae. Briefly: Antibacterial activity against Enterobacter cloacae ATCC 13047 after 24 hrs by browth microdilution assay. It is filed as functional. The conditions noted are these: ATCC 13047, 24 h. Summed up: (§1)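 Broth microdilution per CLSI. Colonies suspended in 0.9% saline and adjusted to McFarland 0.5. Compounds dissolved in DMSO, diluted with distilled water to 100, 50, 25, 12.5, 6.25 and 3.125 µg/ml, with DMSO as negative control. Gentamycin (Gram-negative) and amikacin (Gram-positive) served as reference drugs. Incubation at 37 °C for 24 h. MIC taken as the lowest concentration preventing visible growth.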
(Broth dilution looks for growth in wells or tubes with falling amounts of substance.)

For the next experiment, the system named is Pseudomonas aeruginosa. Kind of experiment: Antibacterial activity against Pseudomonas aeruginosa ATCC 27853 after 24 hrs by browth microdilution assay. Format: functional. As to conditions: ATCC 27853, 24 h. Summed up: as §1
In another experiment the test system is Proteus vulgaris. Briefly: Antibacterial activity against Proteus vulgaris ATCC 13315 after 24 hrs by browth microdilution assay. The conditions noted are these: ATCC 13315, 24 h. Format: functional. Summed up: as §1
For experiment [1], the system named is Staphylococcus epidermidis. Kind of experiment: Antibacterial activity against Staphylococcus epidermidis ATCC 12228 after 24 hrs by browth microdilution assay. It is filed as functional. As to conditions: ATCC 12228, 24 h. Summed up:
as §1

Another experiment relates to Staphylococcus aureus. Briefly: Antibacterial activity against Staphylococcus aureus ATCC 29213 after 24 hrs by browth microdilution assay. Format: functional. As to conditions: ATCC 29213, 24 h. The method in brief: as §1
The subject of another experiment is Enterococcus faecalis. Briefly: Antibacterial activity against Enterococcus faecalis ATCC 29212 after 24 hrs by browth microdilution assay. It is filed as functional. The conditions noted are these: ATCC 29212, 24 h. Summed up: as §1
The next experiment concerns Nakaseomyces glabratus. Kind of experiment: Antifungal activity against Candida glabrata ATCC 32554 after 48 hrs by browth microdilution assay. As to conditions: ATCC 32554, 48 h. Format: functional. The method in brief:
(§2)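 Yeast colonies suspended in 0.9% saline and adjusted to McFarland 0.5, then tested by CLSI broth microdilution. Compounds in DMSO, diluted with distilled water to 3.125–100 µg/ml, with DMSO as negative control and nystatin as reference. Incubation at 37 °C, read after 48 h. MIC is the lowest concentration with no visible growth.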

A further experiment has as its system Candida albicans. Kind of experiment: Antifungal activity against Candida albicans ATCC 90028 after 48 hrs by browth microdilution assay. Format: functional. The conditions noted are these: ATCC 90028, 48 h. The method in brief: as §2
For another experiment, the system named is Candida tropicalis. Briefly: Antifungal activity against Candida tropicalis ATCC 20336 after 48 hrs by browth microdilution assay. Format: functional. As to conditions: ATCC 20336, 48 h. The method in brief:
as §2

The test system of the next experiment is Pichia kudriavzevii. Briefly: Antifungal activity against Candida krusei ATCC 6268 after 48 hrs by browth microdilution assay. The conditions noted are these: ATCC 6268, 48 h. It is filed as functional. The method in brief:
as §2

In experiment [2] the test system is MCF7. Briefly: Cytotoxicity against human MCF7 after 24 hrs by MTT assay. It is filed as functional, cell-based. As to conditions: MCF7, 24 h. The method in brief: (§3)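 Cells grown in MEM with 10% FBS and 1% glutamine at 5% CO2, seeded at 1.0×10^4 cells. Exposed to compounds at 1–100 µM in medium containing 0.1% DMSO for 24 h at 37 °C. MTT (1 mg/ml) added for 5 h at 37 °C, then DMSO added and absorbance read at 540 nm. Run in triplicate; IC50 determined.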
(In general: Formazan colour is commonly taken as a measure of viable cells.)

In a further experiment the test system is HeLa. Kind of experiment: Cytotoxicity against human HeLa after 24 hrs by MTT assay. It is filed as functional, cell-based. Summed up:
as §3

Experiment [3] deals with MCF7. Kind of experiment: Cytotoxicity against human MCF7 after 48 hrs by MTT assay. It is filed as functional, cell-based. The conditions noted are these: MCF7, 48 h. Summed up: (§4)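 MCF-7 cells in MEM with 10% FBS at 5% CO2 were exposed to compounds (1–100 µM, 0.1% DMSO vehicle) for 48 or 72 h before MTT read-out. IC50 values came from the MTT assay.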
Experiment [4] has as its system MCF7. Briefly: Cytotoxicity against human MCF7 after 72 hrs by MTT assay. Format: functional, cell-based. The conditions noted are these: MCF7, 72 h. The method in brief: as §4
In another experiment the test system is Escherichia coli. Briefly: microbe, parasite or virus in culture. As to conditions: ATCC 25922, 24 h.
Experiment [5] deals with Staphylococcus aureus (ATCC 25923). Briefly: Antibacterial activity against Staphylococcus aureus ATCC 25923 after 24 hrs by browth microdilution assay. As to conditions: ATCC 25923, 24 h.

Converted amounts (≈) assume the structure as drawn.

As usually defined, the IC50 is the concentration at which inhibition is half-maximal. The low end stands for inhibition by little substance, the high end for a need for much substance. In the case of `O=C(NC(=S)Nc1nc2cc(Br)ccc2s1)N1CCOCC1`, the MIC stood at 50 µg/mL (≈ 125 µM) against Enterobacter cloacae; 50 µg/mL (≈ 125 µM) in the experiment on Pseudomonas aeruginosa; 50 µg/mL (≈ 125 µM) against Proteus vulgaris; 25 µg/mL (≈ 62.3 µM) in [1]; 25 µg/mL (≈ 62.3 µM) against Staphylococcus aureus; 50 µg/mL (≈ 125 µM) with Enterococcus faecalis. Also, the MIC was 25 µg/mL (≈ 62.3 µM) in the experiment on Nakaseomyces glabratus; 50 µg/mL (≈ 125 µM) in the experiment on Candida albicans; 25 µg/mL (≈ 62.3 µM) with Candida tropicalis; 50 µg/mL (≈ 125 µM) in the experiment on Pichia kudriavzevii; 25 µg/mL (≈ 62.3 µM) with Escherichia coli; 50 µg/mL (≈ 125 µM) in experiment [5]. For the same molecule, the IC50 in the experiment with MCF7 [2] came out at 18.1 µM; in the experiment on HeLa it was 38.9 µM; with MCF7 [3], 20.3 µM; in the experiment on MCF7 [4], 6.95 µM.

For `Nc1ccc2sc(NC(=S)NC(=O)N3CCOCC3)nc2c1`, the MIC against Enterobacter cloacae is 25 µg/mL (≈ 74.1 µM); in the experiment with Pseudomonas aeruginosa, 50 µg/mL (≈ 148 µM); against Proteus vulgaris, 20 µg/mL (≈ 59.3 µM); in experiment [1] it was 20 µg/mL (≈ 59.3 µM); with Staphylococcus aureus, 25 µg/mL (≈ 74.1 µM); in the experiment on Enterococcus faecalis, 50 µg/mL (≈ 148 µM). In addition, the MIC is 15 µg/mL (≈ 44.5 µM) with Nakaseomyces glabratus; 20 µg/mL (≈ 59.3 µM) against Candida albicans; 20 µg/mL (≈ 59.3 µM) against Candida tropicalis; 25 µg/mL (≈ 74.1 µM) in the experiment with Pichia kudriavzevii; 20 µg/mL (≈ 59.3 µM) in the experiment on Escherichia coli; 50 µg/mL (≈ 148 µM) in experiment [5]. For the same molecule, the IC50 was found to be 26.4 µM in the experiment with MCF7 [2], 45.3 µM in the experiment on HeLa, 19.2 µM in the experiment with MCF7 [3] and 17.1 µM in the experiment on MCF7 [4].

Consider `O=C(NC(=S)Nc1nc2ccccc2s1)c1cccs1`, for which the MIC (against Enterobacter cloacae; with Pseudomonas aeruginosa; against Proteus vulgaris; in experiment [1]; against Staphylococcus aureus; in the experiment on Enterococcus faecalis) was 50 µg/mL (≈ 157 µM) throughout. The MIC stood at 25 µg/mL (≈ 78.3 µM) against Nakaseomyces glabratus; 50 µg/mL (≈ 157 µM) in the experiment on Candida albicans; 50 µg/mL (≈ 157 µM) against Candida tropicalis; 25 µg/mL (≈ 78.3 µM) against Pichia kudriavzevii; 25 µg/mL (≈ 78.3 µM) against Escherichia coli; 50 µg/mL (≈ 157 µM) in experiment [5]. Further, the IC50 in the experiment with MCF7 [2] was found to be 32.6 µM; in the experiment on HeLa, 68.2 µM.

Consider `O=C(NC(=S)Nc1nc2cc([N+](=O)[O-])ccc2s1)c1cccs1`, for which the MIC with Enterobacter cloacae stood at 15 µg/mL (≈ 41.2 µM); against Pseudomonas aeruginosa it was 20 µg/mL (≈ 54.9 µM); in the experiment on Proteus vulgaris, 20 µg/mL (≈ 54.9 µM); in [1], 10 µg/mL (≈ 27.4 µM); in the experiment on Staphylococcus aureus, 25 µg/mL (≈ 68.6 µM); against Enterococcus faecalis, 15 µg/mL (≈ 41.2 µM). For the same molecule, the MIC with Nakaseomyces glabratus is 10 µg/mL (≈ 27.4 µM); against Candida albicans, 15 µg/mL (≈ 41.2 µM); in the experiment on Candida tropicalis, 15 µg/mL (≈ 41.2 µM); in the experiment with Pichia kudriavzevii, 20 µg/mL (≈ 54.9 µM); in the experiment on Escherichia coli it was 15 µg/mL (≈ 41.2 µM); in experiment [5], 25 µg/mL (≈ 68.6 µM). The values for the half-inhibitory concentration (IC50) in the experiment with MCF7 [2] and with HeLa were 35.9 µM and 72.6 µM, respectively.

As for `O=C(NC(=S)Nc1nc2cc(Br)ccc2s1)c1cccs1`, the MIC in the experiment on Enterobacter cloacae was 50 µg/mL (≈ 126 µM); with Pseudomonas aeruginosa, 25 µg/mL (≈ 62.8 µM); against Proteus vulgaris it was 50 µg/mL (≈ 126 µM); against Escherichia coli, 25 µg/mL (≈ 62.8 µM). Also, the IC50 with MCF7 [2] worked out at 24.2 µM; with HeLa it was 46.5 µM; in the experiment on MCF7 [3] it was 15.7 µM; with MCF7 [4], 12.1 µM.

`O=C(NC(=S)Nc1nc2cc([N+](=O)[O-])ccc2s1)c1ccccc1`: the MIC against Enterobacter cloacae turned out to be 25 µg/mL (≈ 69.8 µM); against Pseudomonas aeruginosa, 20 µg/mL (≈ 55.8 µM); in the experiment with Proteus vulgaris, 15 µg/mL (≈ 41.9 µM); in experiment [1], 20 µg/mL (≈ 55.8 µM); in the experiment on Staphylococcus aureus, 25 µg/mL (≈ 69.8 µM); in the experiment on Enterococcus faecalis, 50 µg/mL (≈ 140 µM). Besides, the MIC against Nakaseomyces glabratus is 15 µg/mL (≈ 41.9 µM); against Candida albicans it was 25 µg/mL (≈ 69.8 µM); against Candida tropicalis it was 50 µg/mL (≈ 140 µM); with Pichia kudriavzevii it was 50 µg/mL (≈ 140 µM); against Escherichia coli it was 20 µg/mL (≈ 55.8 µM); in experiment [5], 15 µg/mL (≈ 41.9 µM). Also, the IC50 in the experiment with MCF7 [2] was 41.6 µM; with HeLa, 75.1 µM.
